How the values were obtained:
[1] = biological target: Histone deacetylase 2 (Homo sapiens) (UniProt Q92769); test: Inhibition of HDAC2 in human HeLa-S3 cell lysates assessed as remaining activity at 6 x 10^-6 M preincubated for 15 mins followed by HDAC-Glo substrate addition measured after 30 to 40 mins by […] relative to control
Outline: (§1)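 Same antibody-capture format as the other class I isoforms. HeLa-S3 lysate added at 100 μg/mL for HDAC1 and HDAC2, 1 h at 4 °C, then washed. Inhibitor in DMSO preincubated 15 min at RT; HDAC-Glo reagent added and luminescence read after 30-40 min. Concentrations are final. Signal corrected against a well without antibody; activity expressed as % of DMSO control.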

[2] = biological target: Histone deacetylase 1 (Homo sapiens) (UniProt Q13547); test: Inhibition of HDAC1 in human HeLa-S3 cell lysates assessed as remaining activity at 1.2 x 10^-5 M preincubated for 15 mins followed by HDAC-Glo substrate addition measured after 30 to 40 mins by […] relative to control
Outline: (§2)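 HDAC1 was captured from HeLa-S3 lysate (100 μg/mL) onto wells precoated with anti-HDAC1 antibody (10 μg/mL, carbonate buffer pH 9.4) and milk-blocked, 1 h at 4 °C, then washed. Inhibitor in DMSO was added in HDAC-Glo buffer for 15 min at room temperature. HDAC-Glo reagent was added and luminescence read after 30-40 min. Concentrations are final. No-antibody background subtracted; % of DMSO control.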

[3] = biological target: Histone deacetylase 1 (Homo sapiens) (UniProt Q13547); test: Inhibition of HDAC1 in human HeLa-S3 cell lysates assessed as remaining activity at 2.4 x 10^-5 M preincubated for 15 mins followed by HDAC-Glo substrate addition measured after 30 to 40 mins by […] relative to control; outline: as §2
[4] = biological target: Histone deacetylase 3 (Homo sapiens) (UniProt O15379); test: Inhibition of HDAC3 in human HeLa-S3 cell lysates assessed as remaining activity at 6 x 10^-6 M preincubated for 15 mins followed by HDAC-Glo substrate addition measured after 30 to 40 mins by […] relative to control
Outline: (§3)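 Antibody-capture (ELISA-type) assay: HDAC antibody coated in carbonate/bicarbonate buffer pH 9.4, wells blocked with 5% milk in TBST. HeLa-S3 lysate added at 1 mg/mL for HDAC3, 1 h at 4 °C, then washed. Inhibitor in DMSO preincubated 15 min at RT in HDAC-Glo buffer. HDAC-Glo reagent added, luminescence read after 30-40 min. Concentrations are final. Background = no-antibody well; activity given as % of DMSO control.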

Histone deacetylase = test: Inhibition of HDAC in human HeLa-S3 cell lysates preincubated for 15 mins followed by HDAC-Glo substrate addition measured after 35 mins by fluorimetric method; type: protein assay
[5] = biological target: T1, Histone deacetylase (Homo sapiens) (UniProt Q13547+O15379+Q9UBN7+Q92769+Q9UQL6+Q8WUI4+Q9BY41+Q96DB2+P56524+Q9UKV0+Q969S8); test: Inhibition of HDAC in human HeLa-S3 cell lysates assessed as residual activity at 1 x 10^-4 M preincubated for 15 mins followed by HDAC-Glo substrate addition measured after 35 mins by […] relative to control; type: protein assay
[6] = biological target: T1, Histone deacetylase (Homo sapiens); test: Inhibition of HDAC in human HeLa-S3 cell lysates assessed as residual activity at 2 x 10^-4 M preincubated for 15 mins followed by HDAC-Glo substrate addition measured after 35 mins by fluorimetric method relative to control; type: protein assay
Outline: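 Lysate (1 μg total protein) in HDAC-Glo buffer was preincubated with inhibitor in DMSO for 15 min at room temperature. HDAC-Glo substrate/developer reagent was added and luminescence read after 35 min. Concentrations are final. Signal corrected for a no-lysate blank; % of DMSO control.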

[7] = biological target: Histone deacetylase 3 (Homo sapiens) (UniProt O15379); test: Inhibition of HDAC3 in human HeLa-S3 cell lysates assessed as remaining activity at 4.8 x 10^-5 M preincubated for 15 mins followed by HDAC-Glo substrate addition measured after 30 to 40 mins by […] relative to control; outline: as §3
[8] = biological target: Histone deacetylase 2 (Homo sapiens) (UniProt Q92769); test: Inhibition of HDAC2 in human HeLa-S3 cell lysates assessed as remaining activity at 3 x 10^-6 M preincubated for 15 mins followed by HDAC-Glo substrate addition measured after 30 to 40 mins by fluorimetric method relative to control; outline: as §1
[9] = biological target: T2, Histone deacetylase 8 (Homo sapiens) (UniProt Q9BY41); test: Inhibition of human recombinant full-length C-terminal His-tagged HDAC8 expressed in baculovirus infected Sf9 insect cell assessed as remaining activity at 4 x 10^-7 M preincubated for 15 mins followed by HDAC-Glo substrate addition measured after 30 mins by fluorimetric method rel;ative to control
T2 sequence (whole entry): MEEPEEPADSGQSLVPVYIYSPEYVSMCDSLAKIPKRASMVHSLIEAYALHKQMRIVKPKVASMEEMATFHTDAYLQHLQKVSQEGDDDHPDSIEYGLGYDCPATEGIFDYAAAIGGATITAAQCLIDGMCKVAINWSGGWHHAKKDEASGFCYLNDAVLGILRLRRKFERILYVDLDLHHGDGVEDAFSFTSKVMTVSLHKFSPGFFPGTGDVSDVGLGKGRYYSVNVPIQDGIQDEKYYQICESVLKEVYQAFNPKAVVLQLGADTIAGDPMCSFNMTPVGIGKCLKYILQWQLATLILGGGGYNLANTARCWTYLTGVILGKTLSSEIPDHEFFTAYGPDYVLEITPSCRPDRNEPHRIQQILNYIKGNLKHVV
Outline: (§4)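 Recombinant HDAC8 (75 ng) preincubated 15 min at RT with inhibitor in DMSO in HDAC-Glo buffer. HDAC-Glo reagent added and luminescence read 30 min later. Background taken from a reaction without enzyme; activity as % of DMSO control.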

[10] = biological target: Histone deacetylase 1 (Homo sapiens) (UniProt Q13547); test: Inhibition of HDAC1 in human HeLa-S3 cell lysates assessed as remaining activity at 6 x 10^-6 M preincubated for 15 mins followed by HDAC-Glo substrate addition measured after 30 to 40 mins by […] relative to control; outline: as §2
[11] = biological target: Histone deacetylase 2 (Homo sapiens) (UniProt Q92769); test: Inhibition of HDAC2 in human HeLa-S3 cell lysates assessed as remaining activity at 2.4 x 10^-5 M preincubated for 15 mins followed by HDAC-Glo substrate addition measured after 30 to 40 mins by fluorimetric method relative to control; outline: as §1
[12] = biological target: Histone deacetylase 1 (Homo sapiens) (UniProt Q13547); test: Inhibition of HDAC1 in human HeLa-S3 cell lysates assessed as remaining activity at 4.8 x 10^-5 M preincubated for 15 mins followed by HDAC-Glo substrate addition measured after 30 to 40 mins by […] relative to control; outline: as §2
[13] = biological target: Histone deacetylase 2 (Homo sapiens) (UniProt Q92769); test: Inhibition of HDAC2 in human HeLa-S3 cell lysates assessed as remaining activity at 1.2 x 10^-5 M preincubated for 15 mins followed by HDAC-Glo substrate addition measured after 30 to 40 mins by […] relative to control; outline: as §1
[14] = biological target: Histone deacetylase 3 (Homo sapiens) (UniProt O15379); test: Inhibition of HDAC3 in human HeLa-S3 cell lysates assessed as remaining activity at 2.4 x 10^-5 M preincubated for 15 mins followed by HDAC-Glo substrate addition measured after 30 to 40 mins by […] relative to control; outline: as §3
[15] = biological target: T1, Histone deacetylase (Homo sapiens); test: Inhibition of HDAC in human HeLa-S3 cell lysates assessed as residual activity at 2.5 x 10^-5 M preincubated for 15 mins followed by HDAC-Glo substrate addition measured after 35 mins by […] relative to control; type: protein assay
[16] = biological target: Histone deacetylase 2 (Homo sapiens) (UniProt Q92769); test: Inhibition of HDAC2 in human HeLa-S3 cell lysates assessed as remaining activity at 4.8 x 10^-5 M preincubated for 15 mins followed by HDAC-Glo substrate addition measured after 30 to 40 mins by […] relative to control; outline: as §1
[17] = biological target: Histone deacetylase 3 (Homo sapiens) (UniProt O15379); test: Inhibition of HDAC3 in human HeLa-S3 cell lysates assessed as remaining activity at 1.2 x 10^-5 M preincubated for 15 mins followed by HDAC-Glo substrate addition measured after 30 to 40 mins by […] relative to control; outline: as §3
[18] = biological target: T1, Histone deacetylase (Homo sapiens); test: Inhibition of HDAC in human HeLa-S3 cell lysates assessed as residual activity at 1.25 x 10^-5 M preincubated for 15 mins followed by HDAC-Glo substrate addition measured after 35 mins by […] relative to control; type: protein assay
[19] = biological target: T2, Histone deacetylase 8 (Homo sapiens); test: Inhibition of human recombinant full-length C-terminal His-tagged HDAC8 expressed in baculovirus infected Sf9 insect cell assessed as remaining activity at 8 x 10^-7 M preincubated for 15 mins followed by HDAC-Glo substrate addition measured after 30 mins by fluorimetric method rel;ative to control; outline: as §4
[20] = biological target: Histone deacetylase 3 (Homo sapiens) (UniProt O15379); test: Inhibition of HDAC3 in human HeLa-S3 cell lysates assessed as remaining activity at 3 x 10^-6 M preincubated for 15 mins followed by HDAC-Glo substrate addition measured after 30 to 40 mins by fluorimetric method relative to control; outline: as §3
[21] = biological target: Histone deacetylase 1 (Homo sapiens) (UniProt Q13547); test: Inhibition of HDAC1 in human HeLa-S3 cell lysates assessed as remaining activity at 3 x 10^-6 M preincubated for 15 mins followed by HDAC-Glo substrate addition […] relative to control

Chain of Histone deacetylase 2 (Homo sapiens) (Q92769 whole entry, canonical isoform): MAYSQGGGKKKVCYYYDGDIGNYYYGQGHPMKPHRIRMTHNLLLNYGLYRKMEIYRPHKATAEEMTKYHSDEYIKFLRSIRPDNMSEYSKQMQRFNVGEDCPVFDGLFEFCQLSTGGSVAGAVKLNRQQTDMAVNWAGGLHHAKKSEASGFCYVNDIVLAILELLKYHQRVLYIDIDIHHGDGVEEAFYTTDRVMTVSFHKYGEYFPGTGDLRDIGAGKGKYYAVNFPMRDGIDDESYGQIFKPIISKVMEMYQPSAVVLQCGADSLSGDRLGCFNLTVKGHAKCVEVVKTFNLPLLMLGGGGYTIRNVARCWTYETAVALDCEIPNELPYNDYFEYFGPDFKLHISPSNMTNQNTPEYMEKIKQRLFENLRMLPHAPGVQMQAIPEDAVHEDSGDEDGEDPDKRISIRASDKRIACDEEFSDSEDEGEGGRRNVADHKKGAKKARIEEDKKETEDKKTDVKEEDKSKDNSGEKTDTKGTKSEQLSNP
Chain of Histone deacetylase 1 (Homo sapiens) (Q13547 whole entry): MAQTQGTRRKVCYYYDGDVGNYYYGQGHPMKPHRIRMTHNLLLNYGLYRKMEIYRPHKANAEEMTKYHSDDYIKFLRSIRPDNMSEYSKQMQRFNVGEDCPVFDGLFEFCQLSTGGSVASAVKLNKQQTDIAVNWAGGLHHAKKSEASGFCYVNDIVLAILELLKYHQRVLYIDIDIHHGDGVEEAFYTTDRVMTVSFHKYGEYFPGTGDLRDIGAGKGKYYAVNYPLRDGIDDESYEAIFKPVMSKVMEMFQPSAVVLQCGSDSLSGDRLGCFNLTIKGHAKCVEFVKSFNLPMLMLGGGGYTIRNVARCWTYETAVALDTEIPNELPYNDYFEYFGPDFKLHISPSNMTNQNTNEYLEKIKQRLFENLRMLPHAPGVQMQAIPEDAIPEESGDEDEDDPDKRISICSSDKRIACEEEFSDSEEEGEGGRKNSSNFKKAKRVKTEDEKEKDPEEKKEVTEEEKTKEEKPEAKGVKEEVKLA
Chain of Histone deacetylase 3 (Homo sapiens) (O15379 whole entry): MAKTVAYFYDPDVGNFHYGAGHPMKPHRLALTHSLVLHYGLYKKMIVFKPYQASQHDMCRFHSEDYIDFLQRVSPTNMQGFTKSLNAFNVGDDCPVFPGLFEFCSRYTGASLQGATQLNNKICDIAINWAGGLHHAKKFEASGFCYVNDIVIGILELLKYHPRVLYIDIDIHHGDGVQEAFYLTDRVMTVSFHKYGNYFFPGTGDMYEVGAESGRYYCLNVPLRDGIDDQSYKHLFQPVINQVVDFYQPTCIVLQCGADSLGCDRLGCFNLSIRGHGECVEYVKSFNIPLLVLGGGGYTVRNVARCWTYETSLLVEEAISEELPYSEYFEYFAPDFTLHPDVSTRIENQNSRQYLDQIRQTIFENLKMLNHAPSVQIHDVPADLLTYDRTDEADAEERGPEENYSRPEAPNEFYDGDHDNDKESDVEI

Activity [1]: 68%
Activity [2]: 53%
Activity [3]: 34%
Activity [4]: 74%
IC50 (Histone deacetylase): 65 µM
Activity [5]: 32%
Activity [6]: 15%
Activity [7]: 30%
Activity [8]: 72%
Activity [9]: 48%
Activity [10]: 63%
Activity [11]: 33%
Activity [12]: 19%
Activity [13]: 53%
Activity [14]: 53%
Activity [15]: 88%
Activity [16]: 22%
Activity [17]: 64%
Activity [18]: 104%
Activity [19]: 29%
Activity [20]: 88%
Activity [21]: 74%
Compound: O=C(CCC(CCCC(=O)Nc1ccccc1)c1ccccc1)NO (configuration not stated)

— ChEMBL document CHEMBL4251567 (Eur J Med Chem, 2018)
